Data taken from ChEMBL document CHEMBL2439972, “Synthesis, pharmacological and structural characterization, and thermodynamic aspects of GluA2-positive allosteric modulators with a 3,4-dihydro-2H-1,2,4-benzothiadiazine 1,1-dioxide scaffold” (J Med Chem, 2013).

Key:
[1] = target: Glutamate receptor 2 (Rattus norvegicus) (UniProt P19491); test: Positive allosteric modulation of GluA2 receptor in rat embryonic cortex neuron assessed as concentration required to 2 fold increase of AMPA-induced membrane depolarization by fluorescence assay
Chain of Glutamate receptor 2 (Rattus norvegicus) (P19491 whole entry): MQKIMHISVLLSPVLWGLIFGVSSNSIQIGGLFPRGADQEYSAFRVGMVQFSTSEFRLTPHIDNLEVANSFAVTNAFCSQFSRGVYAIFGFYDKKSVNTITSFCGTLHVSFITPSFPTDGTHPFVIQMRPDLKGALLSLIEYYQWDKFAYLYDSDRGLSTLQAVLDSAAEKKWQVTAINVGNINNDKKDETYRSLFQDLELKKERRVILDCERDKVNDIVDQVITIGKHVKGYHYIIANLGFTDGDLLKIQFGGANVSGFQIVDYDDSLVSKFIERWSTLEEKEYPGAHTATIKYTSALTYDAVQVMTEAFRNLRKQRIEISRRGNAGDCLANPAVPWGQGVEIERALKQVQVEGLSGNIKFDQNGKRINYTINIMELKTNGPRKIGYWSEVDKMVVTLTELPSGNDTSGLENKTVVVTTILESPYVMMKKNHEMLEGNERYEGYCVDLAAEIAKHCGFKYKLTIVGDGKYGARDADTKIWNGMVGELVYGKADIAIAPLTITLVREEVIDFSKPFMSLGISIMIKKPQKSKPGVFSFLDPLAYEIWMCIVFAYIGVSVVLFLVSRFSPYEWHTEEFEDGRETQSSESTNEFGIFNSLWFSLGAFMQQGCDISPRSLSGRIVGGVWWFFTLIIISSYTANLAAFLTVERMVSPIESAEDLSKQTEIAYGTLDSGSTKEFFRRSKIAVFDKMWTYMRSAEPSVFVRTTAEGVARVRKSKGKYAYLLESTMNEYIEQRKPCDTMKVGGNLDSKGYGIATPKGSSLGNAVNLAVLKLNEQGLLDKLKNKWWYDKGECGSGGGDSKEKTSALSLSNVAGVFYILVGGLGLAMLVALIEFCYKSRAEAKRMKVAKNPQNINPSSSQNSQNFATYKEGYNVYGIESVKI
How it was run: (§1)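 Rat E16 cortical cells cultured 18 days (37 °C, 5% CO2) were loaded with membrane-potential dye for 1 h at room temperature and read on an imaging plate reader. After a 10 s baseline, AMPA (300 μM) was added for 3 min, then compound plus AMPA for 3 min. Signal was averaged over the last 15 s, as area under the curve. Outputs: EC2× (2-fold increase), EC50, Emax relative to AMPA alone (×1). Mean ± SEM (n).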

Glutamate receptor 2 [2] = target: T1, Glutamate receptor 2 (Rattus norvegicus, UniProt P19491); test: Positive allosteric modulation of GluA2 receptor in rat embryonic cortex neuron assessed as increase of AMPA-induced membrane depolarization by fluorescence assay; how it was run: as §1
T1 sequence (P19491 whole entry): as above

[3] = target: Glutamate receptor 2 (Rattus norvegicus) (UniProt P19491); test: Positive allosteric modulation of GluA2 receptor in rat embryonic cortex neuron assessed as increase of AMPA-induced membrane depolarization by fluorescence assay relative to AMPA; how it was run: as §1
[4] = Positive allosteric modulation of GluA2 receptor (unknown origin) expressed in Xenopus laevis oocytes assessed as concentration required to 2 fold increase of AMPA-induced membrane depolarization by voltage clamp assay; conditions: Oocyte
[5] = Binding affinity to rat LBD of GluA2 receptor L483Y and N754S mutant at 243 uM by isothermal titration calorimetry analysis
[6] = target: Glutamate receptor 2 (Rattus norvegicus) (UniProt P19491); test: Positive allosteric modulation of GluA2 receptor in rat embryonic cortex neuron assessed as concentration required to 2 fold increase of AMPA-induced membrane depolarization by FLIPR assay
How it was run: (§2)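 FLIPR version of the membrane-potential dye assay on primary rat embryonic cortical neurons, same principle on a different plate reader. Measures depolarization evoked by 300 μM AMPA. Outputs: EC2× (modulator concentration doubling the AMPA response), EC50, Emax normalized to the AMPA response (×1).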

Glutamate receptor 2 [7] = target: T1, Glutamate receptor 2; test: Positive allosteric modulation of GluA2 receptor in rat embryonic cortex neuron assessed as increase of AMPA-induced membrane depolarization by FLIPR assay; how it was run: as §2
[8] = target: Glutamate receptor 2 (Rattus norvegicus) (UniProt P19491); test: Positive allosteric modulation of GluA2 receptor in rat embryonic cortex neuron assessed as increase of AMPA-induced membrane depolarization by FLIPR assay relative to AMPA; how it was run: as §2

Row | Activity [1] [µM] | EC50 (Glutamate receptor 2 [2]) [µM] | fold change (FC) [3] | Activity [4] [µM] | Kd [5] [nM] | Activity [6] [µM] | EC50 (Glutamate receptor 2 [7]) [µM] | fold change (FC) [8] | SMILES
1 | 0.47 | 2.5 | 9.2 | – | – | – | – | – | N#Cc1ccc2c(c1)S(=O)(=O)NCN2C1CC1
2 | 0.75 | 3.13 | 10.9 | 0.8 | – | – | – | – | O=S1(=O)NCN(C2CC2)c2ccc(Cl)cc21
3 | 0.73 | 4.17 | 8.5 | – | – | – | – | – | O=S1(=O)NCN(C2CC2)c2ccccc21
4 | > 100 | – | – | – | – | – | – | – | O=S1(=O)NCN(C2CC2)c2ccc(C(F)(F)F)cc21
5 | 1.27 | 4.83 | 9.3 | – | – | – | – | – | O=S1(=O)NCN(C2CC2)c2ccc(Br)cc21
6 | 0.27 | 0.9 | 15 | – | 350 | – | – | – | O=S1(=O)NCN(C2CC2)c2ccc(F)cc21
7 | – | – | – | – | – | 14 | 22.5 | 7 | O=[N+]([O-])c1ccc2c(c1)S(=O)(=O)NCN2C1CC1
8 | 5.13 | – | 8.7 | – | – | – | – | – | Cc1ccc2c(c1)S(=O)(=O)NCN2C1CC1
